From ChEMBL document CHEMBL3414514, “Synthesis and pharmacological evaluation of novel bisindole derivatives bearing oximes moiety: identification of novel proapoptotic agents” (Eur J Med Chem, 2015)

Tested on: not listed separately
Assay: Cytotoxicity against human SKOV3 cells after 2 days by MTT assay
Format: functional, cell-based
Conditions: SK-OV-3, 48 h
Procedure, shortened: (§1)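 Cells grown in medium with 10% heat-inactivated FBS at 37 C under 5% CO2. Compounds dissolved in medium with 1% DMSO; controls received 1% DMSO. After 2 days, MTT (10 mg/mL) added for 4 h, formazan dissolved in DMSO and absorbance read at 570/630 nm. Survival taken relative to negative control; IC50 by Bliss method (n = 5), at least three independent experiments.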

SMILES	IC50 [µM]
Cc1cccc2c1N=C(c1c[nH]c3c(C)cccc13)/C2=N/O	48
Fc1ccc2c(c1)N=C(c1c[nH]c3cc(F)ccc13)/C2=N/OCc1ccccc1	15.6
c1ccc2c(c1)N=C(c1c[nH]c3ccccc13)/C2=N/OCC1CC1	32.3
C=CCO/N=C1/C(c2c[nH]c3ccccc23)=Nc2ccccc21	26.7
COc1ccc2c(c1)/C(=N\OCc1ccc(F)cc1Cl)C(c1c[nH]c3ccc(OC)cc13)=N2	12.2
O/N=C1/C(c2c[nH]c3ccc(F)cc23)=Nc2ccc(F)cc21	9.89
COC(=O)c1ccc2c(c1)N=C(c1c[nH]c3cc(C(=O)OC)ccc13)/C2=N/O	26.8
N#Cc1ccc2c(c1)/C(=N\OCc1ccccc1)C(c1c[nH]c3ccc(C#N)cc13)=N2	16.6
CC(=O)Nc1ccc2c(c1)/C(=N\O)C(c1c[nH]c3ccc(NC(C)=O)cc13)=N2	21.2

Tested on: HUVEC
Assay: Cytotoxicity against human HUVEC cells after 2 days by MTT assay
Format: cell-based
Conditions: 48 h
Procedure, shortened: as §1

SMILES	IC50 [µM]
Cc1cccc2c1N=C(c1c[nH]c3c(C)cccc13)/C2=N/O	> 100
Fc1ccc2c(c1)N=C(c1c[nH]c3cc(F)ccc13)/C2=N/OCc1ccccc1	> 100
c1ccc2c(c1)N=C(c1c[nH]c3ccccc13)/C2=N/OCC1CC1	> 100
C=CCO/N=C1/C(c2c[nH]c3ccccc23)=Nc2ccccc21	> 100
COc1ccc2c(c1)/C(=N\OCc1ccc(F)cc1Cl)C(c1c[nH]c3ccc(OC)cc13)=N2	> 100
O/N=C1/C(c2c[nH]c3ccc(F)cc23)=Nc2ccc(F)cc21	> 100
COC(=O)c1ccc2c(c1)N=C(c1c[nH]c3cc(C(=O)OC)ccc13)/C2=N/O	> 100
N#Cc1ccc2c(c1)/C(=N\OCc1ccccc1)C(c1c[nH]c3ccc(C#N)cc13)=N2	> 100
CC(=O)Nc1ccc2c(c1)/C(=N\O)C(c1c[nH]c3ccc(NC(C)=O)cc13)=N2	> 100

Tested on: HepG2
Assay: Cytotoxicity against human HepG2 cells after 2 days by MTT assay
Format: functional, cell-based
Conditions: HepG2, 48 h
Procedure, shortened: as §1

SMILES	IC50 [µM]
Cc1cccc2c1N=C(c1c[nH]c3c(C)cccc13)/C2=N/O	15.6
Fc1ccc2c(c1)N=C(c1c[nH]c3cc(F)ccc13)/C2=N/OCc1ccccc1	24.1
c1ccc2c(c1)N=C(c1c[nH]c3ccccc13)/C2=N/OCC1CC1	32.1
C=CCO/N=C1/C(c2c[nH]c3ccccc23)=Nc2ccccc21	31.3
COc1ccc2c(c1)/C(=N\OCc1ccc(F)cc1Cl)C(c1c[nH]c3ccc(OC)cc13)=N2	24.1
O/N=C1/C(c2c[nH]c3ccc(F)cc23)=Nc2ccc(F)cc21	9.31
COC(=O)c1ccc2c(c1)N=C(c1c[nH]c3cc(C(=O)OC)ccc13)/C2=N/O	20.8
N#Cc1ccc2c(c1)/C(=N\OCc1ccccc1)C(c1c[nH]c3ccc(C#N)cc13)=N2	25.1
CC(=O)Nc1ccc2c(c1)/C(=N\O)C(c1c[nH]c3ccc(NC(C)=O)cc13)=N2	28.2

Tested on: not listed separately
Assay: Cytotoxicity against human T24 cells after 2 days by MTT assay
Format: functional, cell-based
Conditions: T-24, 48 h
Procedure, shortened: as §1

SMILES	IC50 [µM]
Cc1cccc2c1N=C(c1c[nH]c3c(C)cccc13)/C2=N/O	23.5
Fc1ccc2c(c1)N=C(c1c[nH]c3cc(F)ccc13)/C2=N/OCc1ccccc1	13.3
c1ccc2c(c1)N=C(c1c[nH]c3ccccc13)/C2=N/OCC1CC1	35.4
C=CCO/N=C1/C(c2c[nH]c3ccccc23)=Nc2ccccc21	32.1
COc1ccc2c(c1)/C(=N\OCc1ccc(F)cc1Cl)C(c1c[nH]c3ccc(OC)cc13)=N2	12.4
O/N=C1/C(c2c[nH]c3ccc(F)cc23)=Nc2ccc(F)cc21	10.1
COC(=O)c1ccc2c(c1)N=C(c1c[nH]c3cc(C(=O)OC)ccc13)/C2=N/O	14.3
N#Cc1ccc2c(c1)/C(=N\OCc1ccccc1)C(c1c[nH]c3ccc(C#N)cc13)=N2	18.6
CC(=O)Nc1ccc2c(c1)/C(=N\O)C(c1c[nH]c3ccc(NC(C)=O)cc13)=N2	16.8

Tested on: NCI-H460
Assay: Cytotoxicity against human NCI-H460 cells after 2 days by MTT assay
Format: functional, cell-based
Conditions: NCI-H460, 48 h
Procedure, shortened: as §1

SMILES	IC50 [µM]
Cc1cccc2c1N=C(c1c[nH]c3c(C)cccc13)/C2=N/O	31.4
Fc1ccc2c(c1)N=C(c1c[nH]c3cc(F)ccc13)/C2=N/OCc1ccccc1	19.4
c1ccc2c(c1)N=C(c1c[nH]c3ccccc13)/C2=N/OCC1CC1	40.9
C=CCO/N=C1/C(c2c[nH]c3ccccc23)=Nc2ccccc21	24.5
COc1ccc2c(c1)/C(=N\OCc1ccc(F)cc1Cl)C(c1c[nH]c3ccc(OC)cc13)=N2	13
O/N=C1/C(c2c[nH]c3ccc(F)cc23)=Nc2ccc(F)cc21	12.8
COC(=O)c1ccc2c(c1)N=C(c1c[nH]c3cc(C(=O)OC)ccc13)/C2=N/O	20.8
N#Cc1ccc2c(c1)/C(=N\OCc1ccccc1)C(c1c[nH]c3ccc(C#N)cc13)=N2	14.5
CC(=O)Nc1ccc2c(c1)/C(=N\O)C(c1c[nH]c3ccc(NC(C)=O)cc13)=N2	30.2

Tested on: not listed separately
Assay: Cytotoxicity against human SPCA2 cells after 2 days by MTT assay
Format: functional, cell-based
Conditions: SPCA2, 48 h
Procedure, shortened: as §1

SMILES	IC50 [µM]
Cc1cccc2c1N=C(c1c[nH]c3c(C)cccc13)/C2=N/O	24.3
Fc1ccc2c(c1)N=C(c1c[nH]c3cc(F)ccc13)/C2=N/OCc1ccccc1	20.2
c1ccc2c(c1)N=C(c1c[nH]c3ccccc13)/C2=N/OCC1CC1	33.8
C=CCO/N=C1/C(c2c[nH]c3ccccc23)=Nc2ccccc21	26.9
COc1ccc2c(c1)/C(=N\OCc1ccc(F)cc1Cl)C(c1c[nH]c3ccc(OC)cc13)=N2	11.1
O/N=C1/C(c2c[nH]c3ccc(F)cc23)=Nc2ccc(F)cc21	13.7
COC(=O)c1ccc2c(c1)N=C(c1c[nH]c3cc(C(=O)OC)ccc13)/C2=N/O	27.2
N#Cc1ccc2c(c1)/C(=N\OCc1ccccc1)C(c1c[nH]c3ccc(C#N)cc13)=N2	19.3
CC(=O)Nc1ccc2c(c1)/C(=N\O)C(c1c[nH]c3ccc(NC(C)=O)cc13)=N2	27.8

Tested on: A549
Assay: Cytotoxicity against human A549 cells after 2 days by MTT assay
Format: functional, cell-based
Conditions: A549, 48 h
Procedure, shortened: as §1

SMILES	IC50 [µM]
Cc1cccc2c1N=C(c1c[nH]c3c(C)cccc13)/C2=N/O	17.5
Fc1ccc2c(c1)N=C(c1c[nH]c3cc(F)ccc13)/C2=N/OCc1ccccc1	15.7
c1ccc2c(c1)N=C(c1c[nH]c3ccccc13)/C2=N/OCC1CC1	36.7
C=CCO/N=C1/C(c2c[nH]c3ccccc23)=Nc2ccccc21	30.9
COc1ccc2c(c1)/C(=N\OCc1ccc(F)cc1Cl)C(c1c[nH]c3ccc(OC)cc13)=N2	19.1
O/N=C1/C(c2c[nH]c3ccc(F)cc23)=Nc2ccc(F)cc21	11.9
COC(=O)c1ccc2c(c1)N=C(c1c[nH]c3cc(C(=O)OC)ccc13)/C2=N/O	25.9
N#Cc1ccc2c(c1)/C(=N\OCc1ccccc1)C(c1c[nH]c3ccc(C#N)cc13)=N2	14.2
CC(=O)Nc1ccc2c(c1)/C(=N\O)C(c1c[nH]c3ccc(NC(C)=O)cc13)=N2	21.9

Tested on: MGC-803
Assay: Cytotoxicity against human MGC803 cells after 2 days by MTT assay
Format: functional, cell-based
Conditions: MGC-803, 48 h
Procedure, shortened: as §1

SMILES	IC50 [µM]
Cc1cccc2c1N=C(c1c[nH]c3c(C)cccc13)/C2=N/O	16.9
Fc1ccc2c(c1)N=C(c1c[nH]c3cc(F)ccc13)/C2=N/OCc1ccccc1	21.9
c1ccc2c(c1)N=C(c1c[nH]c3ccccc13)/C2=N/OCC1CC1	29.9
C=CCO/N=C1/C(c2c[nH]c3ccccc23)=Nc2ccccc21	24.3
COc1ccc2c(c1)/C(=N\OCc1ccc(F)cc1Cl)C(c1c[nH]c3ccc(OC)cc13)=N2	16.1
O/N=C1/C(c2c[nH]c3ccc(F)cc23)=Nc2ccc(F)cc21	12.3
COC(=O)c1ccc2c(c1)N=C(c1c[nH]c3cc(C(=O)OC)ccc13)/C2=N/O	29.8
N#Cc1ccc2c(c1)/C(=N\OCc1ccccc1)C(c1c[nH]c3ccc(C#N)cc13)=N2	15.5
CC(=O)Nc1ccc2c(c1)/C(=N\O)C(c1c[nH]c3ccc(NC(C)=O)cc13)=N2	17.9
